Data as given in ChEMBL document CHEMBL4177542, “A New Combination of a Pleuromutilin Derivative and Doxycycline for Treatment of Multidrug-Resistant Acinetobacter baumannii” (J Med Chem, 2017).
In brackets after ≈: the same amount, converted by molar mass.

What was measured:
[1] = system: Pseudomonas aeruginosa; experiment: Growth inhibition of Pseudomonas aeruginosa ATCC 27853 at 2:1 compound to doxycycline ratio after 48 hrs by resazurin dye based microdilution method; type: functional; details: ATCC 27853, 48 h
In short: (§1)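 Checkerboard broth microdilution of drug pairs in tryptic soy broth on mid-log cultures (OD 0.5), 48 h at 37 °C. Growth read by resazurin (pink growth, blue no growth). MBC is blue retained over 4 h, CFU plating where needed. ΣFIC = C_A/MIC_A + C_B/MIC_B, taken at the growth/no-growth interface wells; ΣFIC <0.5 counts as synergy.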

[2] = system: Mycobacterium tuberculosis; experiment: Synergistic bactericidal activity against Mycobacterium tuberculosis H37Rv at 2:1 compound to doxycycline ratio after 48 hrs by resazurin dye based microdilution broth checkerboard method; type: functional; details: read-out: MBC99.9
[3] = Half life in Sprague-Dawley rat liver microsomes at 500 ng/ml by LC/MS analysis; type: ADME, microsome
In short: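 Pooled Sprague-Dawley rat liver microsomes at 1 mg/mL protein in 100 mM phosphate, pH 7.4. Compound at 500 ng/mL final; verapamil as positive control. Pre-equilibrated 5 min at 37 °C, then 1 mM NADPH added. Triplicate samples at 0, 5, 10, 20, 30, 45 and 60 min, quenched in 4 volumes of cold methanol, analysed by LC-MS.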

[4] = system: Escherichia coli; experiment: Synergistic antibacterial activity against Escherichia coli ATCC 10798 at 2:1 compound to doxycycline ratio after 48 hrs by resazurin dye based microdilution broth checkerboard method; type: functional; details: ATCC 10798, 48 h; in short: as §1
[5] = system: Acinetobacter baumannii; experiment: Potentiation of doxycycline-induced antimicrobial activity against Acinetobacter baumannii ATCC 19606 at 0.40 ug/ml in presence of 0.025 ug/ml doxycycline by microdilution broth checkerboard method; type: functional, ATCC 19606 = CIP 70.34 = JCM 6841
In short: (§2)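 A. baumannii ATCC 19606 in a broth microdilution checkerboard with doxycycline, 96 concentration combinations. ΣFIC = C_A/MIC_A + C_B/MIC_B, taken for wells at the growth/no-growth interface; ΣFIC <0.5 counts as synergy.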

[6] = system: Klebsiella pneumoniae; experiment: Synergistic bactericidal activity against Klebsiella pneumoniae ATCC 8047 at 2:1 compound to doxycycline ratio after 48 hrs by resazurin dye based microdilution broth checkerboard method; type: functional; details: ATCC 8047, 48 h, read-out: MBC99.9; in short: as §1
[7] = system: Acinetobacter baumannii; experiment: Synergistic antibacterial activity against multidrug-resistant Acinetobacter baumannii ATCC […] at 2:1 compound to doxycycline ratio after 48 hrs by resazurin dye based microdilution broth checkerboard method; type: functional; details: ATCC BAA 18002, 48 h
In short: (§3)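 Microdilution broth checkerboard of the compound combined with doxycycline, using the resazurin broth method (48 h, 37 °C, blue = no growth). ΣFIC = C_A/MIC_A + C_B/MIC_B, taken at the growth–no growth interface wells; ΣFIC below 0.5 is scored as synergy. MBC for the fixed-ratio combinations read as the 4 h resazurin endpoint.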

[8] = system: Acinetobacter baumannii; experiment: Potentiation of doxycycline-induced antimicrobial activity against Acinetobacter baumannii ATCC 19606 at 0.78 ug/ml in presence of 0.025 ug/ml doxycycline by microdilution broth checkerboard method; type: functional, ATCC 19606 = CIP 70.34 = JCM 6841; in short: as §2
[9] = system: Acinetobacter baumannii; experiment: Synergistic antibacterial activity against Acinetobacter baumannii ATCC 19606 at 60:1 compound to doxycycline ratio after 48 hrs by resazurin dye based microdilution broth checkerboard method; type: functional; details: ATCC 19606 = CIP 70.34 = JCM 6841, 48 h; in short: as §1
[10] = system: Escherichia coli; experiment: Synergistic antibacterial activity against Escherichia coli ATCC 10798 at 60:1 compound to doxycycline ratio after 48 hrs by resazurin dye based microdilution broth checkerboard method; type: functional; details: ATCC 10798, 48 h; in short: as §1
[11] = system: Klebsiella pneumoniae; experiment: Synergistic antibacterial activity against Klebsiella pneumoniae ATCC 8047 at 2:1 compound to doxycycline ratio after 48 hrs by resazurin dye based microdilution broth checkerboard method; type: functional; details: ATCC 8047, 48 h; in short: as §3
[12] = system: Acinetobacter baumannii; experiment: Potentiation of doxycycline-induced antimicrobial activity against Acinetobacter baumannii ATCC 19606 at 1.56 ug/ml in presence of 0.025 ug/ml doxycycline by microdilution broth checkerboard method; type: functional, ATCC 19606 = CIP 70.34 = JCM 6841; in short: as §2
[13] = system: Staphylococcus aureus; experiment: Bactericidal activity against Staphylococcus aureus ATCC 25923 after 48 hrs by resazurin dye based microdilution method; type: functional; details: ATCC 25923, 48 h, read-out: MBC99.9
In short: (§4)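 Broth microdilution in tryptic soy broth. Mid-log cultures (OD600 0.5) treated with serial dilutions from a DMSO stock (1 mg per 100 μL) for 48 h at 37 °C. Resazurin (stock 0.02%) then added for 1 h at 37 °C. MIC is the lowest concentration staying blue; MBC is blue retained over 4 h (99.9% kill), with CFU plating when needed.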

[14] = system: Staphylococcus aureus; experiment: Growth inhibition of Staphylococcus aureus ATCC 25923 after 48 hrs by resazurin dye based microdilution method; type: functional; details: ATCC 25923, 48 h; in short: as §4
[15] = system: Escherichia coli; experiment: Synergistic bactericidal activity against Escherichia coli ATCC 10798 at 35:1 compound to doxycycline ratio after 48 hrs by resazurin dye based microdilution broth checkerboard method; type: functional; details: ATCC 10798, 48 h, read-out: MBC99.9; in short: as §1

For `C=C[C@]1(C)C[C@@H](OC(=O)CSC(C)(C)CNC(=O)[C@H](N)C(C)C)[C@]2(C)[C@H](C)CC[C@]3(CC[C@@H](O)[C@H]32)[C@@H](C)[C@@H]1O`, the MIC [1] was 6.25 µg/mL, the MBC [2] was 6.25 µg/mL and the t1/2 [3] was > 1 h. For the same molecule, the MIC [4] was 0.25 µg/mL, the “fractional inhibitory concentration index (FICI)” value [5] was 0.19 and the MBC [6] was 1.56 µg/mL. The MIC [7] was 1.56 µg/mL, the “fractional inhibitory concentration index (FICI)” value [8] was 0.25 - 0.37 and the MIC [9] was 0.5 µg/mL. The MIC [10] was 0.25 µg/mL, the MIC [11] was 0.78 µg/mL and the “fractional inhibitory concentration index (FICI)” value [12] was 0.38. The MBC [13] was 25 µg/mL (≈ 44.1 µM), the MIC [14] was 12.5 µg/mL (≈ 22.1 µM) and the MBC [15] was 1.56 µg/mL.
